Measured values reported in ChEMBL document CHEMBL1132241, “Novel multidrug resistance reversal agents” (J Med Chem, 1999).

How the values were obtained:
[1] = Partition coefficient (logP); assay type: physicochemical; conditions: octanol/water; read-out: logP
Mus musculus [2] = assay: Relative tumor growth inhibition against human epidermoid carcinoma KB/8.5 implanted subcutaneously only in mice at 8 mg/kg (DOX); assay type: functional; conditions: route subcutaneous
Procedure, shortened: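 KB/8.5 cells grown in RPMI 1640 with 5% fetal calf serum plus colchicine (10 ng/mL), which was removed for two passages. 8 × 10^6 cells were then implanted sc in athymic nude mice. At 100-300 mg tumor mass, mice were grouped 5-10/group. Doxorubicin was given as a single iv dose (8 mg/kg). Tumor mass was measured on day 14, and relative growth was compared with saline control.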

Mus musculus [3] = assay: Percent tumor growth inhibition obtained for the combination of DOX(8 mg/kg) together with MDR reversal agent versus DOX (8 mg/kg) alone on day 14 at 100 mg/kg dose(in vivo); assay type: functional; conditions: 336 h, read-out: TGI
Procedure, shortened: (§1)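 Athymic nude mice bearing sc KB/8.5 tumors (8×10^6 cells, colchicine withdrawn for two passages), grouped at 100–300 mg tumor mass, 5–10 mice/group. Doxorubicin 8 mg/kg given once iv; reversal agent or placebo given sc 2 h before and 2 h after. Tumor mass on day 14 used for relative tumor growth versus doxorubicin alone; Student t-test on log RTG.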

[4] = (§2) In vitro concentration at which 50% of human colon carcinoma cells (S1-B1-20) resistant to bisantrene have survived; assay type: ADME, cell-based, S1B1-20; conditions: S1-B1-20 human colon carcinoma cells resistant to bisantrene, read-out: LD50 (the source's name)
Procedure, shortened: (§3)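 S1-B1-20 cells (LS 174 T-derived S1 clone selected in bisantrene over 12–16 weeks), trypsinized, 20 000 cells/well. Test agent alone in DMSO (≤0.1% final), 0.1–80 µM, 3 days at 37 °C, 7% CO2. Survival by sulforhodamine B read at 540 nm versus untreated cells. Two to four measurement sets were made, and the value is the concentration giving 50% survival from a best-fit curve.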

S1B1-20 [5] = assay: In vitro concentration required to inhibit tumor activity on subclone of human colon carcinoma cells (S1-B1-20) resistant to bisantrene; assay type: functional, cell-based
Procedure, shortened: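 S1-B1-20 cells (S1 clone of LS 174 T, selected in bisantrene over 12–16 weeks) plated at 20 000 cells/well with or without 20 μM bisantrene, plus test agent 0.1–80 μM from DMSO stock (final DMSO ≤0.1%). 3 days, 37 °C, 7% CO2. Survival by sulforhodamine B at 540 nm. IC50 from best-fit curve of difference score (survival alone minus survival with bisantrene) at 50; 2–4 sets of measurements.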

Mus musculus [6] = assay: Percent increase in mean life span relative to treatment with an equivalent dose of vincristine alone at 6.3 mg/kg in mice with vincristine-resistantmurine leukemia P388/VCR cells; assay type: functional
Procedure, shortened: (§4)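 CDF1 mice were implanted ip with 1 × 10^6 P388/VCR cells. Agent and 0.2 mg/kg vincristine were given simultaneously ip once daily, days 1–7. Mean survival over up to 30 days was compared with vincristine alone at an equivalent dose, giving % increase in life span. Student t-test was applied to mean survival time.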

Mus musculus [7] = assay: Percent increase in mean life span in mice infected with leukemia P388/VCR, at 6.3 mg/Kg dose; assay type: functional
Procedure, shortened: (§5)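 CDF1 mice (groups of 10–15) were implanted ip with 1 × 10^6 P388/VCR cells. Agent plus 0.2 mg/kg vincristine were given together ip once daily on days 1–7, starting 1 day post-implant, in cremophor/ethanol or propylene glycol/ethanol vehicle. Survival was recorded to 30 days. Result is the % increase in mean life span versus placebo control.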

Mus musculus [8] = assay: Percent increase in mean life span when 0.2 mg/kg vincristine was administered ip once daily on days 1-7, in mice infected with leukemia P388/VCR; assay type: functional; design: concentration or dose not given beside the values; conditions: route intraperitoneal
Procedure, shortened: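 CDF1 mice bearing ip P388/VCR (1 × 10^6 cells) received 0.2 mg/kg vincristine ip once daily on days 1–7. Mean survival to 30 days was expressed as % increase in life span relative to placebo control.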

Mus musculus [9] = assay: Percent tumor growth inhibition against human epidermoid carcinoma KB/8.5 implanted subcutaneously in mice at 100 mg/kg of compound along with 8 mg/kg (DOX ) was determined; assay type: functional; procedure, shortened: as §1
Mus musculus [10] = assay: Percent increase in mean life span relative to treatment with an equivalent dose of vincristine alone at 12.5 mg/kg in mice with vincristine-resistantmurine leukemia P388/VCR cells; assay type: functional; procedure, shortened: as §4
Mus musculus [11] = assay: Percent increase in mean life span in mice infected with leukemia P388/VCR, at 12.5 mg/Kg dose; assay type: functional; procedure, shortened: as §5
Mus musculus [12] = assay: Percent increase in mean life span relative to treatment with an equivalent dose of vincristine alone at 25 mg/kg in mice with vincristine-resistantmurine leukemia P388/VCR cells; assay type: functional; procedure, shortened: as §4
Mus musculus [13] = assay: Percent increase in mean life span in mice infected with leukemia P388/VCR, at 25 mg/Kg dose; assay type: functional; procedure, shortened: as §5
Mus musculus [14] = assay: Percent tumor growth inhibition against human epidermoid carcinoma KB/8.5 implanted subcutaneously in mice at 50 mg/kg of compound along with 8 mg/kg (DOX ) was determined; assay type: functional; procedure, shortened: as §1
S1B1-20 [15] = assay: as §2; assay type: ADME, cell-based; conditions: s1b1-20, read-out: LD50 (the source's name); procedure, shortened: as §3
Mus musculus [16] = assay: Percent increase in mean life span relative to treatment with an equivalent dose of vincristine alone at 50 mg/kg in mice with vincristine-resistantmurine leukemia P388/VCR cells; assay type: functional; procedure, shortened: as §4
Mus musculus [17] = assay: Percent increase in mean life span in mice infected with leukemia P388/VCR, at 50 mg/Kg dose; assay type: functional; procedure, shortened: as §5
Mus musculus [18] = assay: Percent tumor growth inhibition against human epidermoid carcinoma KB/8.5 implanted subcutaneously in mice at 25 mg/kg of compound along with 8 mg/kg (DOX ) was determined; assay type: functional; procedure, shortened: as §1

SMILES | logP [1] | Relative tumor growth (Mus musculus [2]) | CC50 [4] [µM] | IC50 (S1B1-20 [5]; Homo sapiens, S1B1-20) [µM] | ILS (Mus musculus [8]) [%] | CC50 (S1B1-20 [15]) [µM] | IC50 (S1B1-20 [5]; s1b1-20) [µM] | other results
COc1ccc(C(C#N)(CCCCCN2CCc3cc(OC)c(OCCCl)cc3C2)Sc2ccc(C)cc2)cc1OC (configuration not stated) | 6.77 | 75 | 16.8 | 0.37 |  |  |  | inhibition in vivo at 100 mg/kg (Mus musculus [3]): 64%
COc1ccc(C(CCCCCN2CCc3cc(OC)c(OC)cc3C2)Sc2ccc(C)cc2)cc1OC (configuration not stated) | 7.42 | 58 | 16.9 | 0.33 | 21 |  |  | ILS at 6.3 mg/kg (Mus musculus [6]): 13%; ILS at 6.3 mg/kg (Mus musculus [7]): 37%; TGI (Mus musculus [9]): 68%
COc1ccc(C(C#N)(CCN2CCc3cc(OC)c(OC)cc3C2)Sc2ccc(C)cc2)cc1OC (configuration not stated) | 4.59 |  | 33.7 | 2.3 | 67 |  |  | ILS at 12.5 mg/kg (Mus musculus [10]): 13%; ILS at 12.5 mg/kg (Mus musculus [11]): 89%
COc1ccc(C(C#N)(CCCCCN2Cc3cc(OC)c(OC)cc3C2)Sc2ccc(C)cc2)cc1OC (stereo in doubt; 28a) | 5.55 | 67 |  |  | 15 | 22.8 | 0.81 | ILS at 25 mg/kg (Mus musculus [12]): 41%; ILS at 25 mg/kg (Mus musculus [13]): 63%; TGI (Mus musculus [14]): 65%
COc1ccc(C(C#N)(CCCCCN2Cc3cc(OC)c(OC)cc3C2)SC2CCCCC2)cc1OC (stereo in doubt; 28c) |  |  |  |  |  | 15 | 0.35 | 
COc1ccc(C(C#N)(CCCCCN2CCc3cc(OC)c(OCCn4ccnc4)cc3C2)Sc2ccc(C)cc2)cc1OC (stereo in doubt; 39a) |  | 67 |  |  | 15 | 14.7 | 0.69 | ILS at 50 mg/kg (Mus musculus [16]): 48%; ILS at 50 mg/kg (Mus musculus [17]): 71%; TGI (Mus musculus [18]): 46%
COc1ccc(C(C#N)(CCCCCN2Cc3cc(OC)c(OC)cc3C2)Sc2ccc(C)cc2)cc1OC (stereo in doubt; 44) |  |  |  |  |  | 11.4 | 0.26 | 
COc1cc2c(cc1OC)CN(CCCCCCC(Sc1ccc(C)cc1)c1ccc(OC)c(OCCn3ccnc3)c1)CC2 (stereo in doubt; 47) |  |  |  |  |  | 5.64 | 0.29 | Relative tumor growth (Mus musculus [2]; 8 mg/kg): 80; TGI (Mus musculus [9]): 56%
